Records with an inconclusive call do not appear. Active and inactive are the calls of the source.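 Rule for the calls: active = half-maximal potency at or below twice the top valid dose in every separate test run, with falling signal; inconclusive = runs disagree, or flat 30 to 70% inhibition, or poor fit; inactive = inactive in every run, including rising signal.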
Target: Serine/threonine-protein kinase 33 (Homo sapiens) (UniProt Q9BYT3)
Assay: STK33 kinase inhibitors, potency, dose response, biochemical, ADP-Glo luminescence, dry powder, set 3 (AID 602158)
Details: purified STK33, MBP phosphorylation
Outline: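 Also added: MBP as phosphorylation substrate, ATP/Mg with ATP at its Km | Test system: Purified STK33 kinase enzyme | Medium: MOPS-based assay buffer, pH 7.0, with BSA and BME | Incubation: 15 min enzyme–compound preincubation at room temperature, 60 min kinase reaction | Measured by: ADP-Glo luminescence with two-stage reagent development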

Chain of Serine/threonine-protein kinase 33 (Homo sapiens) (Q9BYT3 whole entry, looked up): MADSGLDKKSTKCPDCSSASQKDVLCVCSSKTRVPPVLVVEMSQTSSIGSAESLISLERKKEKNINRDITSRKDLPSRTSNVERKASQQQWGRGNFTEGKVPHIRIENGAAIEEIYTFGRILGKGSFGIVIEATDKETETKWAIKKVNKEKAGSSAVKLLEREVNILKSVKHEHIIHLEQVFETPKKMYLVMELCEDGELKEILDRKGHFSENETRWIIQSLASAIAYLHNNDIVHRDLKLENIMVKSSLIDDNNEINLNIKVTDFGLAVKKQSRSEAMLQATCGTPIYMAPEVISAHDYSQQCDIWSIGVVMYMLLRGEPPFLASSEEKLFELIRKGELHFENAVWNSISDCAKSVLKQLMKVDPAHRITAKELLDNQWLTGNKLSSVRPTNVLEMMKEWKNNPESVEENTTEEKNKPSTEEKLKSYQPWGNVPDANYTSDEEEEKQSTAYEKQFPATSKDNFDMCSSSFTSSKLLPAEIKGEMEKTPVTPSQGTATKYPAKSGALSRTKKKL

Structure (SMILES) | AC50 [nM]
Cc1cccc(C(=O)Nc2ccccc2-c2nc3ccccc3[nH]c2=O)c1 | 1550
O=C(Nc1ccccc1-c1nc2ccccc2[nH]c1=O)c1ccc(Cl)cc1 | 297
O=C(Nc1ccccc1-c1nc2ccccc2[nH]c1=O)c1ccc(Cl)s1 | 380
O=c1[nH]c2ccccc2nc1-c1ccccc1NS(=O)(=O)c1ccccc1 | 7250
Cc1ccc(C(=O)Nc2ccccc2-c2nc3ccccc3[nH]c2=O)cc1 | 763
O=C(Nc1ccccc1-c1nc2ccccc2[nH]c1=O)c1nccs1 | 522
O=C(Nc1ccccc1-c1nc2ccccc2[nH]c1=O)c1ccccc1 | 165
COc1cccc(C(=O)Nc2ccccc2-c2nc3ccccc3[nH]c2=O)c1 | 2240
O=c1[nH]c2ccccc2nc1-c1ccccc1NCc1ccccn1 | 1540
O=C(Nc1ccccc1-c1nc2ccccc2[nH]c1=O)c1ccccc1F | 4860

Same assay, conditions: purified STK33, MBP phosphorylation, at 10 µM (top of the series)

Structure (SMILES) | activity change, negative = inhibition
O=c1[nH]c2ccccc2nc1-c1ccccc1NCc1ccc(F)cc1 | inactive
O=c1[nH]c2ccccc2nc1-c1ccccc1NS(=O)(=O)c1cccnc1 | inactive
O=C(Nc1ccccc1-c1nc2cc3ccccc3cc2[nH]c1=O)c1cccs1 | inactive
O=C(Nc1ccccc1-c1nc2ccccc2[nH]c1=O)c1ccccc1Cl | inactive
O=c1[nH]c2ccccc2nc1-c1ccccc1NCC1CC1 | inactive
CC(C)C(=O)Nc1ccccc1-c1nc2ccccc2[nH]c1=O | inactive
O=c1[nH]c2ccccc2nc1-c1ccccc1NS(=O)(=O)c1cccs1 | inactive
O=c1[nH]c2ccccc2nc1-c1ccccc1NCc1cccnc1 | inactive
O=c1[nH]c2ccccc2nc1-c1ccccc1NCc1ccccc1 | inactive
COc1ccccc1C(=O)Nc1ccccc1-c1nc2ccccc2[nH]c1=O | inactive
O=C(Nc1ccccc1-c1nc2ccccc2[nH]c1=O)c1cc2ccccc2s1 | inactive
O=C(Nc1ccccc1-c1nc2ccccc2[nH]c1=O)C1CC1 | inactive
Cc1ccccc1C(=O)Nc1ccccc1-c1nc2ccccc2[nH]c1=O | inactive
O=C(Nc1ccccc1-c1nc2ccccc2[nH]c1=O)C1CCCC1 | inactive
